≈ marks a conversion by molar mass, not a printed value. Calls of active or inactive are those of the source. The rule behind the calls is not given here.
Tests used:
[1] = system: Streptococcus pyogenes; experiment: Antibacterial activity against Streptococcus pyogenes ATCC 19615 after 20 hrs by CLSI based-broth microdilution method; type: functional; conditions: ATCC 19615, 20 h
[2] = system: Staphylococcus aureus; experiment: Bacteriostatic activity against Staphylococcus aureus ATCC 25923 at 16 times MIC measured over 6 hrs by time kill assay; type: functional, organism-based
[3] = system: Staphylococcus aureus; experiment: Effect on total DNA level in Staphylococcus aureus ATCC 29213 at 1/4 to 1/8 times MIC by fluorimetric method; type: functional, organism-based
[4] = system: Staphylococcus aureus; experiment: Antibacterial activity against Staphylococcus aureus ATCC 25923 after 20 hrs by CLSI based-broth microdilution method; type: functional; conditions: ATCC 25923, 20 h
[5] = system: Escherichia coli; experiment: Antibacterial activity against Escherichia coli ATCC 25922 after 20 hrs by CLSI based-broth microdilution method; type: functional; conditions: ATCC 25922, 20 h
[6] = system: Streptococcus pneumoniae; experiment: Antibacterial activity against Streptococcus pneumoniae ATCC 49619 assessed as reduction in bacterial ATP production at 0.25 to 16 times MIC measured up to 6 hrs by BacTiter-Glo assay; type: functional, organism-based
Procedure, shortened: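 Log-phase S. pneumoniae, about 1.5 × 10^6 CFU/mL in BHI containing compound at several concentrations, untreated control included; grown at 37 °C, 200 rpm, 5% CO2; samples taken at 0, 2, 4 and 6 h; ATP measured by BacTiter-Glo luminescence; triplicate.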

[7] = system: Bacillus subtilis; experiment: Inhibition of RNAP subunit beta' interaction with sigma factor A assessed as RNAP delocalization from nucleoid at 0.5 times MIC incubated for 15 mins by confocal microscopy
[8] = system: Enterobacter cloacae; experiment: Antibacterial activity against Enterobacter cloacae ATCC 13047 after 20 hrs by CLSI based-broth microdilution method; type: functional; conditions: subsp. cloacae ATCC 13047, 20 h
[9] = system: Staphylococcus saprophyticus; experiment: Antibacterial activity against Staphylococcus saprophyticus ATCC 15305 after 20 hrs by CLSI based-broth microdilution method; type: functional; conditions: subsp. saprophyticus ATCC 15305, 20 h
[10] = Therapeutic index, ratio of CC50 for human A549 cells to MIC for Streptococcus pneumoniae ATCC 49619; type: toxicity; conditions: read-out: TI
[11] = system: Streptococcus pneumoniae; experiment: Bactericidal activity against Streptococcus pneumoniae ATCC 49619 at 4 to 16 times MIC measured over 6 hrs by time kill assay; type: functional, organism-based
[12] = system: Acinetobacter baumannii; experiment: Antibacterial activity against Acinetobacter baumannii ATCC 19606 after 20 hrs by CLSI based-broth microdilution method; type: functional; conditions: ATCC 19606 = CIP 70.34 = JCM 6841, 20 h
[13] = system: HepG2; experiment: Cytotoxicity against human HepG2 cells after 48 to 72 hrs by MTT assay; type: cell-based
[14] = system: A549; experiment: Cytotoxicity against human A549 cells after 48 to 72 hrs by MTT assay; type: cell-based
[15] = system: Staphylococcus epidermidis; experiment: Antibacterial activity against Staphylococcus epidermidis ATCC 12228 after 20 hrs by CLSI based-broth microdilution method; type: functional; conditions: ATCC 12228, 20 h
[16] = Therapeutic index, ratio of CC50 for human HepG2 cells to MIC for Streptococcus pneumoniae ATCC 49619; type: toxicity; conditions: read-out: TI
[17] = system: Staphylococcus aureus; experiment: Bactericidal activity against Staphylococcus aureus ATCC 25923 assessed as decrease in CFU count at 16 times MIC measured over 6 hrs by time kill assay; type: functional, organism-based
[18] = system: Streptococcus pneumoniae; experiment: Antibacterial activity against Streptococcus pneumoniae ATCC 49619 assessed as reduction in pneumolysin release at 0.25 to 0.5 times MIC incubated for 16 to 20 hrs by Western blot analysis; type: functional, organism-based
Procedure, shortened: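 Overnight static culture in brain–heart infusion broth, with or without serially diluted compound; rifampicin and ceftriaxone controls at twofold dilutions from 2 to 0.002 μg/mL; untreated control. […] Western blot probed with rabbit polyclonal anti-pneumolysin (1:1000) and HRP anti-rabbit secondary, ECL chemiluminescence; band intensity normalized to untreated control.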

[19] = system: Staphylococcus aureus; experiment: Effect on total RNA level in Staphylococcus aureus ATCC 29213 at 1/4 to 1/8 times MIC by fluorimetric method; type: functional
[20] = system: Streptococcus pneumoniae; experiment: Bacteriostatic activity against Streptococcus pneumoniae ATCC 49619 at 1 times MIC measured over 6 hrs by time kill assay; type: functional, organism-based
[21] = system: Staphylococcus aureus; experiment: Antibacterial activity against Staphylococcus aureus ATCC 29213 after 20 hrs by CLSI based-broth microdilution method; type: functional; conditions: ATCC 29213, 20 h
[22] = system: Pseudomonas aeruginosa; experiment: Antibacterial activity against Pseudomonas aeruginosa ATCC 27853 after 20 hrs by CLSI based-broth microdilution method; type: functional; conditions: ATCC 27853, 20 h
[23] = system: Klebsiella pneumoniae; experiment: Antibacterial activity against Klebsiella pneumoniae ATCC 700603 after 20 hrs by CLSI based-broth microdilution method; type: functional; conditions: ATCC 700603, 20 h
[24] = system: Streptococcus pneumoniae; experiment: Bacteriostatic activity against Streptococcus pneumoniae ATCC 49619 assessed as decrease in bacterial growth at 4 to 16 times MIC measured over 6 hrs by time kill assay relative to control; type: functional
[25] = system: Streptococcus agalactiae; experiment: Bactericidal activity against Streptococcus agalactiae ATCC 12386 assessed as decrease in CFU count at 16 times MIC measured over 6 hrs by time kill assay; type: functional, organism-based
[26] = system: Streptococcus agalactiae; experiment: Antibacterial activity against Streptococcus agalactiae ATCC 12386 after 20 hrs by CLSI based-broth microdilution method; type: functional; conditions: ATCC 12386, 20 h
[27] = system: Staphylococcus aureus; experiment: Effect on total protein level in Staphylococcus aureus ATCC 29213 at 1/4 to 1/8 times MIC; type: functional, organism-based
[28] = Inhibition of Escherichia coli RNAP/sigma-70 protein-protein interaction assessed as reduction in RNA synthesis preincubated for 10 mins followed by sigma-70/DNA template/AGU/ApU/alpha [32P]GTP addition and measured after 10 mins by phosphorimaging analysis
[29] = system: Bacillus subtilis; experiment: Inhibition of RNAP subunit beta' interaction with sigma factor A assessed as diffusion of RNAP into cytosolic region at 1 to 2 times MIC incubated for 15 mins by confocal microscopy
[30] = system: Enterococcus faecalis; experiment: Antibacterial activity against Enterococcus faecalis ATCC 19433 after 20 hrs by CLSI based-broth microdilution method; type: functional; conditions: ATCC 19433, 20 h
[31] = system: Streptococcus agalactiae; experiment: Bacteriostatic activity against Streptococcus agalactiae ATCC 12386 at 16 times MIC measured over 6 hrs by time kill assay; type: functional, organism-based

O=C(O)c1ccc(Cl)cc1NCc1ccc(Sc2ccc(Cl)c(Cl)c2)c([N+](=O)[O-])c1
MIC [1]: 1 µg/mL (≈ 2.07 µM) | Activity [2]: Active | Activity [3]: inactive | MIC [4]: 4 µg/mL (≈ 8.27 µM) | MIC [5]: > 256 µg/mL | Activity [6]: Active | inhibition [7]: Active | MIC [8]: > 256 µg/mL | MIC [9]: 2 µg/mL (≈ 4.13 µM) | selectivity ratio [10]: 37 | Activity [11]: inactive | MIC [12]: > 256 µg/mL | CC50 [13]: 74.4 µM | CC50 [14]: 75.7 µM | MIC [15]: 2 µg/mL (≈ 4.13 µM) | selectivity ratio [16]: 36 | Activity [17]: inactive | Activity [18]: Active | Activity [19]: Active | Activity [20]: Active | MIC [21]: 4 µg/mL (≈ 8.27 µM) | MIC [22]: > 256 µg/mL | MIC [23]: > 256 µg/mL | log(activity) [24]: 2 | Activity [25]: inactive | MIC [26]: 2 µg/mL (≈ 4.13 µM) | Activity [27]: Active | IC50 [28]: 6.8 µM | inhibition [29]: Active | MIC [30]: 4 µg/mL (≈ 8.27 µM) | Activity [31]: Active

— ChEMBL document CHEMBL4616723, “Discovery of Antibacterials That Inhibit Bacterial RNA Polymerase Interactions with Sigma Factors” (J Med Chem, 2020)
